Results taken from ChEMBL document CHEMBL3112561, “Small molecule disruptors of the glucokinase-glucokinase regulatory protein interaction: 2. Leveraging structure-based drug design to identify analogues with improved pharmacokinetic profiles” (J Med Chem, 2014).
Activity calls are given as the source filed them. The calls are words filed in the database; no cut-off is given here.

How the values were obtained:
[1] = molecular target: T1, Glucokinase regulatory protein (Homo sapiens, UniProt Q14397); experiment: Inhibition of fluorescein-labeled human GK interaction with biotin-labeled human GKRP incubated for 20 mins prior to addition of fluorescein-labeled GK measured after 2 to 4 hrs by Alpha Screen assay
T1 sequence (Q14397 whole entry): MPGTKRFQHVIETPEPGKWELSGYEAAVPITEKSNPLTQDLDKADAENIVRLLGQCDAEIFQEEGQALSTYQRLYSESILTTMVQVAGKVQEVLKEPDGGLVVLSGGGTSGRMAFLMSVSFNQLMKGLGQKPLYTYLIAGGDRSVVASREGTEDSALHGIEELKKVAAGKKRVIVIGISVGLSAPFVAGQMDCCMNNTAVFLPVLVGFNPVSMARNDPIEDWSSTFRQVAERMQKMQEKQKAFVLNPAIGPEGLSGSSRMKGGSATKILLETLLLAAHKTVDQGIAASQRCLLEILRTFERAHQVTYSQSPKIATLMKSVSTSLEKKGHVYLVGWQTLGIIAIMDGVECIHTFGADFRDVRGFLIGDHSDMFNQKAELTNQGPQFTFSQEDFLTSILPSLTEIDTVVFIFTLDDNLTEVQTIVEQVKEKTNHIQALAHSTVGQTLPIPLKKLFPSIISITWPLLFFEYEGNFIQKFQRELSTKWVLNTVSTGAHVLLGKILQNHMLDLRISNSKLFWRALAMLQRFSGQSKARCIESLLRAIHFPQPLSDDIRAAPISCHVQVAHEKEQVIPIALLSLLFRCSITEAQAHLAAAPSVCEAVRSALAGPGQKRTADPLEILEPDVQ

[2] = Intrinsic clearance in rat liver microsomes at 1 uM after 30 mins in presence of NADPH; assay type: ADME; details: read-out: CLH
[3] = Intrinsic clearance in human liver microsomes at 1 uM after 30 mins in presence of NADPH; assay type: ADME; details: read-out: CLH
[4] = molecular target: T2, Glucokinase regulatory protein (Mus musculus, UniProt Q91X44); experiment: Induction of GK translocation from nucleus to cytoplasm of mouse hepatocytes preincubated for 20 mins followed by glucose challenge measured after 40 mins by Hoechst 33342 staining-based assay; assay type: cell-based, Hepatocyte
T2 sequence (Q91X44 whole entry): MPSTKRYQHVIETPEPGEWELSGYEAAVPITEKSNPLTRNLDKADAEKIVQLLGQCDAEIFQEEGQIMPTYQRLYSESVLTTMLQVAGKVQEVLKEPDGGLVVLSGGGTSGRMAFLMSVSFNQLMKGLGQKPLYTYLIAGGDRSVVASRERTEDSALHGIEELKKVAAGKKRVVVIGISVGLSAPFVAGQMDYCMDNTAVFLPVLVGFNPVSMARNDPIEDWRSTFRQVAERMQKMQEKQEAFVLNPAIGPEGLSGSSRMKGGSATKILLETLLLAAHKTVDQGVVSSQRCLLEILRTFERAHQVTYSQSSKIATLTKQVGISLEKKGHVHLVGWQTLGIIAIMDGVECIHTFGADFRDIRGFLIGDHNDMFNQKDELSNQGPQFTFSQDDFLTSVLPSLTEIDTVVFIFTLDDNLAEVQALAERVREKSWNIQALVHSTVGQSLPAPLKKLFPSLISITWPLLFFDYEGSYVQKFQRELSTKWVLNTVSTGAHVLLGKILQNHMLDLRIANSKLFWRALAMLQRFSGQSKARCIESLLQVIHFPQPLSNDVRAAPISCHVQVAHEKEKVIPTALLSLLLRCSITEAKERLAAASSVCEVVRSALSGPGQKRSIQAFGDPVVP

[5] = system: Liver microsome; experiment: Drug metabolism in rat liver microsomes assessed as cleavage of sufonamide; assay type: ADME
[6] = system: Liver microsome; experiment: Drug metabolism in rat liver microsomes assessed as oxidation of thiophene ring; assay type: ADME
[7] = system: Liver microsome; experiment: Drug metabolism in human liver microsomes assessed as cleavage of sufonamide; assay type: ADME
[8] = system: Liver microsome; experiment: Drug metabolism in human liver microsomes assessed as oxidation of thiophene ring; assay type: ADME
[9] = system: Mus musculus; experiment: Antidiabetic activity in insulin-resistant db/db mouse assessed as reduction of fed blood glucose level at 50 mg/kg, po measured at 4 to 8 hrs; assay type: functional, organism-based; set-up: dose 50 mg/kg
Procedure, shortened: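 Fed db/db mice from 8–9 wk of age, acclimatized 1 wk; retro-orbital bleed at 8:00 AM, glucose by meter, randomized, only 300–500 mg/dL included. Oral gavage at 9:00 AM in 2% HPMC/1% Tween 80, pH 2.2 (MSA). Blood glucose at 4 and 8 h post-dose versus vehicle groups (n ≥ 7); ANCOVA.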

[10] = Oral bioavailability in rat at 10 mg/kg; assay type: ADME, organism-based; details: in vivo
[11] = Volume of distribution at steady state in rat at 2 mg/kg, iv; assay type: ADME, organism-based; set-up: dose 2 mg/kg, route intravenous; details: in vivo, read-out: Vdss
Procedure, shortened: (§1)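 Intravenous PK at 2 mg/kg in 100% DMSO; steady-state volume of distribution derived from plasma profile.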

[12] = Mean residence time in rat at 10 mg/kg, po; assay type: ADME, organism-based; set-up: dose 10 mg/kg, route oral; details: in vivo
Procedure, shortened: (§2)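 Oral PK at 10 mg/kg in 1% Tween 80, 2% HPMC, 97% water, […]; mean residence time from plasma profile.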

[13] = Volume of distribution at steady state in C57Bl6 mouse at 2 mg/kg, iv; assay type: ADME, organism-based; set-up: dose 2 mg/kg, route intravenous; details: in vivo, read-out: Vdss; procedure, shortened: as §1
[14] = system: Mus musculus; experiment: Antidiabetic activity in insulin-resistant db/db mouse assessed as reduction of fed blood glucose level at 30 mg/kg, po measured at 6 hrs relative to vehicle-treated control; assay type: functional; set-up: scale not given: the % may be the effect or the level left
[15] = Mean residence time in C57Bl6 mouse at 10 mg/kg, po; assay type: ADME, organism-based; set-up: dose 10 mg/kg, route oral; details: in vivo; procedure, shortened: as §2
[16] = system: Mus musculus; experiment: Antidiabetic activity in insulin-resistant db/db mouse assessed as reduction of fed blood glucose level at 100 mg/kg, po measured at 8 hrs relative to vehicle-treated control; assay type: functional; set-up: scale not given: the % may be the effect or the level left
[17] = system: Mus musculus; experiment: Antidiabetic activity in insulin-resistant db/db mouse assessed as reduction of fed blood glucose level at 100 mg/kg, po measured at 6 hrs relative to vehicle-treated control; assay type: functional; set-up: scale not given: the % may be the effect or the level left
[18] = system: Mus musculus; experiment: Unbound maximum concentration in C57Bl6 mouse at 10 mg/kg, po; assay type: ADME, organism-based; set-up: dose 10 mg/kg, route oral; details: in vivo
[19] = Oral bioavailability in C57Bl6 mouse at 10 mg/kg; assay type: ADME, organism-based; details: in vivo
[20] = Clearance in rat at 2 mg/kg, iv; assay type: ADME, organism-based; set-up: dose 2 mg/kg, route intravenous; details: in vivo
[21] = system: Liver microsome; experiment: Drug metabolism in rat liver microsomes assessed as oxidative metabolite formation; assay type: ADME

| Structure (SMILES) | IC50 [1] [nM] | microsomal CLint at 1 µM [2] [µL/min/mg] | microsomal CLint at 1 µM [3] [µL/min/mg] | EC50 [4] [nM] | further results |
| --- | --- | --- | --- | --- | --- |
| C[C@@](O)(c1ccc(N2CCN(S(=O)(=O)c3cccs3)C[C@@H]2CN2[C@@H]3COC[C@H]2[C@@H](O)C3)cc1)C(F)(F)F | 25 | 155 | 99 | 1670 | – |
| CC(O)(c1ccc(N2CCN(S(=O)(=O)c3cccs3)C[C@@H]2CN2[C@H]3COC[C@H]2[C@@H](O)C3)cc1)C(F)(F)F (mixture of isomers) | 26 | 141 | 125 | 1290 | – |
| CC(O)(c1ccc(N2CCN(S(=O)(=O)c3cccs3)C[C@@H]2CN2CC3(COC3)C2)cc1)C(F)(F)F (mixture of isomers) | 524 | 120 | 83 | > 12500 | – |
| Nc1ncc(S(=O)(=O)N2CCN(c3ccc(C(O)(C(F)(F)F)C(F)(F)F)cc3)CC2)cn1 | – | < 14 | – | – | – |
| C[C@](O)(c1ccc(N2CCN(S(=O)(=O)c3cccs3)C[C@@H]2CN2[C@@H]3COC[C@H]2[C@@H](O)C3)cc1)C(F)(F)F | 56 | 112 | 131 | > 12500 | – |
| C[C@@](O)(c1ccc(N2CCN(S(=O)(=O)c3cccs3)C[C@@H]2CN2[C@H]3COC[C@@H]2[C@H](O)C3)cc1)C(F)(F)F | 14 | 118 | 128 | 1190 | Drug metabolism [5]: Active; Drug metabolism [6]: Active; Drug metabolism [7]: Active; Drug metabolism [8]: Active |
| CS(=O)(=O)c1ccc([C@@H](CC2CCCC2)C(=O)Nc2nccs2)cc1 | – | – | – | – | Activity [9]: Active |
| CC(O)(c1ccc(N2CCN(S(=O)(=O)c3cccs3)C[C@@H]2CN2CCC(F)(F)CC2)cc1)C(F)(F)F (mixture of isomers) | 439 | 349 | 280 | > 12500 | – |
| CC#C[C@H]1CN(S(=O)(=O)c2ccc(N)nc2)CCN1c1ccc([C@](C)(O)C(F)(F)F)cc1 | – | – | – | – | bioavailability [10]: 57%; Vd [11]: 3.7 L/kg; MRT [12]: 2.9 h |
| CC(O)(c1ccc(N2CCN(S(=O)(=O)c3cccs3)C[C@@H]2CN2[C@H]3COC[C@H]2[C@H](O)C3)cc1)C(F)(F)F (mixture of isomers) | 44 | 321 | 302 | 1690 | – |
| CC#C[C@H]1CN(S(=O)(=O)c2ccc(N)nc2)CCN1c1ccc(C(O)(C(F)(F)F)C(F)(F)F)cc1 | – | – | – | – | Vd [13]: 1.1 L/kg; Activity [14]: 47%; MRT [15]: 9.2 h; bioavailability [10]: 75%; Activity [16]: 56%; Vd [11]: 3.6 L/kg; Activity [17]: 60%; fCmax [18]: 0.068 µM; MRT [12]: 6.2 h; bioavailability [19]: 40% |
| C[C@](O)(c1ccc(N2CCN(S(=O)(=O)c3cccs3)C[C@@H]2CN2[C@H]3COC[C@@H]2[C@H](O)C3)cc1)C(F)(F)F | 16 | 114 | 135 | 4760 | – |
| Nc1csc(S(=O)(=O)N2CCN(c3ccc(C(O)(C(F)(F)F)C(F)(F)F)cc3)CC2)c1 | 324 | 90 | – | > 12500 | – |
| CC(O)(c1ccc(N2CCN(S(=O)(=O)c3cccs3)C[C@@H]2CN2C3CCC2COC3)cc1)C(F)(F)F (mixture of isomers) | 2 | > 399 | 320 | 239 | – |

Now from value to compound, other results behind:

| IC50 [1] [nM] | microsomal CLint at 1 µM [2] [µL/min/mg] | microsomal CLint at 1 µM [3] [µL/min/mg] | EC50 [4] [nM] | Structure (SMILES) | further results |
| --- | --- | --- | --- | --- | --- |
| 1430 | 90 | < 14 | > 12500 | CC(C)(C)C#CC1CN(S(=O)(=O)c2ccc(N)nc2)CCN1c1ccc(C(O)(C(F)(F)F)C(F)(F)F)cc1 (racemic) | – |
| 7 | > 399 | 451 | 820 | C[C@H]1COCCN1C[C@H]1CN(S(=O)(=O)c2cccs2)CCN1c1ccc(C(C)(O)C(F)(F)F)cc1 (mixture of isomers) | – |
| 645 | 59 | – | > 12500 | Nc1cccc(S(=O)(=O)N2CCN(c3ccc(C(O)(C(F)(F)F)C(F)(F)F)cc3)CC2)c1 | – |
| 1010 | 94 | – | > 12500 | O=S(=O)(c1ccccc1)N1CCN(c2ccc(C(O)(C(F)(F)F)C(F)(F)F)cc2)CC1 | – |
| 484 | 49 | – | > 12500 | Nc1ccc(S(=O)(=O)N2CCN(c3ccc(C(O)(C(F)(F)F)C(F)(F)F)cc3)CC2)cc1 | – |
| 8630 | 27 | – | > 12500 | Nc1cc(S(=O)(=O)N2CCN(c3ccc(C(O)(C(F)(F)F)C(F)(F)F)cc3)CC2)ccn1 | – |
| 343 | 50 | 92 | > 12500 | CC(O)(c1ccc(N2CCN(S(=O)(=O)c3cccs3)C[C@@H]2CN2CCS(=O)(=O)CC2)cc1)C(F)(F)F (mixture of isomers) | – |
| 252 | 128 | – | > 12500 | Nc1ccc(S(=O)(=O)N2CCN(c3ccc(C(O)(C(F)(F)F)C(F)(F)F)cc3)CC2)s1 | – |
| – | < 14 | < 14 | > 12500 | Nc1ccc(S(=O)(=O)N2CCN(c3ccc(C(O)(C(F)(F)F)C(F)(F)F)cc3)CC2)cn1 | clearance [20]: 2 mL/min/kg; bioavailability [10]: 71%; Vd [11]: 1.41 L/kg; Drug metabolism [21]: Not Active; MRT [12]: 8.4 h |
| – | 150 | – | – | O=S(=O)(c1cccs1)N1CCN(c2ccc(C(O)(C(F)(F)F)C(F)(F)F)cc2)CC1 | – |
| 56 | 109 | < 14 | 2930 | CCC#CC1CN(S(=O)(=O)c2ccc(N)nc2)CCN1c1ccc(C(O)(C(F)(F)F)C(F)(F)F)cc1 (racemic) | – |
| – | 237 | – | > 12500 | Nc1ccccc1S(=O)(=O)N1CCN(c2ccc(C(O)(C(F)(F)F)C(F)(F)F)cc2)CC1 | – |
| 90 | 93 | 132 | > 12500 | CC1CS(=O)(=O)CCN1C[C@H]1CN(S(=O)(=O)c2cccs2)CCN1c1ccc(C(C)(O)C(F)(F)F)cc1 (mixture of isomers) | – |
| 779 | 61 | 52 | > 12500 | Nc1ccc(S(=O)(=O)N2CCN(c3ccc(C(O)(C(F)(F)F)C(F)(F)F)cc3)C(C#CC3CC3)C2)cn1 (racemic) | – |
